The structures appear in SMILES notation.

Experimental findings from ChEMBL document CHEMBL3525967, “In vitro glucuronidation of the antibacterial triclocarban and its oxidative metabolites” (Drug Metab Dispos, 2012) are described below.

Data set [1] deals with Liver microsome. In words: (§1) Drug metabolism in human liver microsomes after 30 mins by LC-ESI-MS analysis. Type of data set: ADME. The conditions noted are these: microsomes, 0.5 h. The procedure, abridged: (§2)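 2'-OH-TCC at 0.2, 0.5, 1, 2, 3, 5, 10 and 50 µM incubated with liver microsomes (alamethicin, MgCl2, saccharolactone, UDPGA; 37 °C), sampled at 5, 10, 15 and 30 min. Samples ≥5 µM diluted 1:9 in ACN; LC-ESI-MS. KM and vmax fitted from rate vs concentration; intrinsic clearance derived from these; mean and SD of three.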

The nature of data set [2]: as §1. Type of data set: ADME. To be noted: liver microsomes. A digest of the protocol:
as §2

The nature of data set [3]: Drug excretion in monkey urine. Type of data set: ADME, tissue-based, Macaca mulatta. To be noted: rhesus monkey, read-out: Drug excretion.
Data set [4] deals with T1, UDP-glucuronosyltransferase 1A3 (Homo sapiens, UniProt P35503).
T1 sequence (P35503 whole entry): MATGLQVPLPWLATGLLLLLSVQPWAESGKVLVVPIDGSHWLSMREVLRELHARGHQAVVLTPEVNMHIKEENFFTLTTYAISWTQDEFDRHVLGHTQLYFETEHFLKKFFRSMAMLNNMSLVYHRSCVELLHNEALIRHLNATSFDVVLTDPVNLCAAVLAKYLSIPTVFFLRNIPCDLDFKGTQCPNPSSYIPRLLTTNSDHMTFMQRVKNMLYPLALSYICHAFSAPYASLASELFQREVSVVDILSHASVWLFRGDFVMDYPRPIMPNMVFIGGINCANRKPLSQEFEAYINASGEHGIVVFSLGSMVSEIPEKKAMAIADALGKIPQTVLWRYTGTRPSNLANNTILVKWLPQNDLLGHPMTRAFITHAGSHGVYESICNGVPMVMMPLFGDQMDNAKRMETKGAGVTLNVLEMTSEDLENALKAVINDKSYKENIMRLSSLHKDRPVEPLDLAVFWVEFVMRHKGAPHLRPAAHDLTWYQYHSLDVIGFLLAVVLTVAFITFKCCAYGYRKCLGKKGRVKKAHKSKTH
In words: Drug metabolism assessed as human UGT1A3-mediated N'-glucuronide-triclocarban formation expressed in baculovirus infected insect sf9 cells incubated for 5 mins prior to UDPGA addition measured after 5 to 30 mins by LC-UV analysis. In kind it is ADME. A digest of the protocol: (§3)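 Microsomes or UGT Supersomes (5 µg protein) were held 15 min on ice with alamethicin in 100 mM potassium phosphate pH 7.4. TCC was added at 10 µM (2% DMSO) with 10 mM MgCl2 and 10 mM saccharolactone, pre-warmed 5 min at 37 °C, then started with UDPGA. Samples at 5, 10, 15 and 30 min were quenched in ACN. Product was read by LC-UV at 265 nm; rate came from regression over time, three incubations.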

Data set [5] has as its target T2, UDP-glucuronosyltransferase 1A9 (Homo sapiens, UniProt O60656).
T2 sequence (O60656 whole entry): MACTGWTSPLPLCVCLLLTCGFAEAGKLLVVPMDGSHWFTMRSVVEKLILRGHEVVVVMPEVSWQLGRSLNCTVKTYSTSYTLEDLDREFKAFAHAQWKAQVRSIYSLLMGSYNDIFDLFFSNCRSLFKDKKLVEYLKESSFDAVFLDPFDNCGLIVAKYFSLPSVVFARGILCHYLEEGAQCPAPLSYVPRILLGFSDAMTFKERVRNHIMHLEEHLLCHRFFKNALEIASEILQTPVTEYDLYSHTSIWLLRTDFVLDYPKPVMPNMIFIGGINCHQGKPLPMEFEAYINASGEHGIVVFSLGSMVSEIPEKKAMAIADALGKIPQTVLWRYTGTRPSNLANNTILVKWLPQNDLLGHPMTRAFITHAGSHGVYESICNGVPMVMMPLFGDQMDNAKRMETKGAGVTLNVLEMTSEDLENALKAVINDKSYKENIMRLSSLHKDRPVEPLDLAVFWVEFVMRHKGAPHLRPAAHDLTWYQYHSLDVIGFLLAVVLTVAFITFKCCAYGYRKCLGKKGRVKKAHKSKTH
In words: Drug metabolism assessed as human UGT1A9-mediated N-glucuronide-triclocarban formation expressed in baculovirus infected insect sf9 cells incubated for 5 mins prior to UDPGA addition measured after 5 to 30 mins by LC-UV analysis. In kind it is ADME. The procedure, abridged:
as §3

Data set [6] has as its system Liver microsome. Kind of data set: Drug metabolism in human liver microsomes assessed as N-glucuronide-triclocarban formation incubated for 5 mins prior to UDPGA addition measured after 5 to 30 mins by LC-UV analysis. Type of data set: ADME. A digest of the protocol:
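Pooled human kidney or liver microsomes (liver: 25 mixed-gender donors), 5 µg protein, in 200 µL 100 mM potassium phosphate pH 7.4. Alamethicin pre-treated on ice 15 min. Final 10 µM TCC (2% DMSO), with 10 mM MgCl2 and 10 mM saccharolactone, preincubated 5 min at 37 °C. Started with UDPGA (20 mM stock). Sampled at 5, 10, 15 and 30 min into ACN containing 1 µM DCC internal standard.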

Data set [7] deals with T1, UDP-glucuronosyltransferase 1A3. Kind of data set: Drug metabolism assessed as human UGT1A3-mediated N-glucuronide-triclocarban formation expressed in baculovirus infected insect sf9 cells incubated for 5 mins prior to UDPGA addition measured after 5 to 30 mins by LC-UV analysis. In kind it is ADME. A digest of the protocol:
as §3

A short description of data set [8]: Drug metabolism in cynomolgus monkey liver microsomes assessed as N-glucuronide-triclocarban formation incubated for 5 mins prior to UDPGA addition measured after 5 to 30 mins by LC-UV analysis. Type of data set: ADME, Macaca fascicularis. The procedure, abridged: as §3
The target in data set [9] is T3, UDP-glucuronosyltransferase 1A1 (Homo sapiens, UniProt P22309).
T3 sequence (P22309 whole entry): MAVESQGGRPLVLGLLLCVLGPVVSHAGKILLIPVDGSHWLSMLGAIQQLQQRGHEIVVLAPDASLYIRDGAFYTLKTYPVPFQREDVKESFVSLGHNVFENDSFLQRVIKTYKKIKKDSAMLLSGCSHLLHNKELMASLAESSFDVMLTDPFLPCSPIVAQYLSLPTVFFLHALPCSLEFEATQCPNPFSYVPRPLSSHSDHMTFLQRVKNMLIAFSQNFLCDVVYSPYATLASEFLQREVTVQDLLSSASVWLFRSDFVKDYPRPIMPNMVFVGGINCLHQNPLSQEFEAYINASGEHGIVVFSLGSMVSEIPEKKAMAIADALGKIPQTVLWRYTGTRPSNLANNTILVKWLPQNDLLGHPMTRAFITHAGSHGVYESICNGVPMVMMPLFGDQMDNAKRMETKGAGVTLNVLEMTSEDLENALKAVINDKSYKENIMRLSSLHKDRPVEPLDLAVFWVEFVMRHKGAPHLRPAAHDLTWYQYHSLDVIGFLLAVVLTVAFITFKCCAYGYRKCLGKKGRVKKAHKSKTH
Kind of data set: Drug metabolism assessed as human UGT1A1-mediated N-glucuronide-triclocarban formation expressed in baculovirus infected insect sf9 cells incubated for 5 mins prior to UDPGA addition measured after 5 to 30 mins by LC-UV analysis. Type of data set: ADME. The procedure, abridged:
as §3

For `O=C(Nc1ccc(Cl)c(Cl)c1)Nc1ccc(Cl)cc1O`, the Vmax with Liver microsome [1] is recorded as 5.37 nmol/min/mg. Moreover, in [2], the Km at 0.5 h stood at 3.08 µM.
As to `O=C(Nc1ccc(Cl)cc1)Nc1ccc(Cl)c(Cl)c1` [TRICLOCARBAN], the dose excreted in data set [3] worked out at 25%. The Drug metabolism entry (in [4]; in data set [5]; with Liver microsome [6]; in data set [7]; in data set [8]; in [9]) was “metabolite_not_detected” throughout.
